Measured values taken from ChEMBL document CHEMBL1136986, “Identification of anxiolytic/nonsedative agents among indol-3-ylglyoxylamides acting as functionally selective agonists at the gamma-aminobutyric acid-A (GABAA) alpha2 benzodiazepine receptor” (J Med Chem, 2009).
Activity calls are given as the source filed them. No cut-off for these calls is given here.

Key:
[1] = Displacement of [3H]flumazenil from Benzodiazepine receptor in bovine cerebral cortex membrane; type: cell membranes, Bos taurus
Bos taurus = species: Bos taurus; test: Displacement of [3H]flumazenil from Benzodiazepine receptor in bovine cerebral cortex membrane at 10 uM; type: cell membranes
[2] = target: Gamma-aminobutyric acid receptor subunit alpha-2 (Rattus norvegicus, UniProt P18508+P23576+P63138); test: Displacement of [3H]flumazenil from rat GABA-A alpha-2-beta-2-gamma-2 receptor expressed in HEK293 cells; type: cell-based
Method in brief: (§1)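 HEK293 membranes expressing rat α1β2γ2, α2β2γ2 or α5β3γ2, made in 10 mM potassium phosphate pH 7.4 (48000g, 4 °C) and resuspended with 100 mM KCl. Ki is mean ± SEM of three determinations in triplicate.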

[3] = target: GABA-A receptor; alpha-1/beta-2/gamma-2 (Rattus norvegicus) (UniProt P18508+P62813+P63138); test: Agonist activity at rat GABA-A alpha-1-beta-2-gamma-2 receptor expressed in HEK293 cells assessed as increase in 36Cl- influx; type: functional, cell-based
Method in brief: (§2)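 36Cl- uptake in HEK293 cells stably expressing rat α1β2γ2 or α2β2γ2, grown 3 days on polylysine-coated coverslips. Cells washed in HEPES/NaCl buffer pH 7.4, then dipped at room temperature into 36Cl- (2 µCi/mL) with drug, with or without GABA at EC20. Influx stopped after 8 s in ice-cold buffer with 0.1 mM picrotoxin. Result is % increase of EC20 GABA response, ≥5 independent experiments.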

Mus musculus [4] = test: Anxiolytic effect in CD1 mouse assessed as increase in time spent in white compartment at 20 mg/kg, ip by light/dark box test; type: functional, organism-based; parameters: dose 20 mg/kg
Method in brief: (§3)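 Male CD-1 mice (35-40 g), acclimatized 4 weeks to a reversed light cycle. […] Testing started 1 h later, with mouse placed in the lit chamber for a 5 min videotaped session.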

[5] = target: Gamma-aminobutyric acid receptor subunit alpha-2 (Rattus norvegicus) (UniProt P23576); test: Agonist activity at rat GABA-A alpha-2-beta-2-gamma-2 receptor expressed in HEK293 cells assessed as increase in 36Cl- influx; type: functional, cell-based; method in brief: as §2
Mus musculus [6] = test: Anxiolytic effect in CD1 mouse assessed as increase in number of transfers from lit to the dark area at 20 mg/kg, ip by light/dark box test; type: functional, organism-based; parameters: dose 20 mg/kg; method in brief: as §3
Mus musculus [7] = test: Toxicity in CD1 mouse assessed as sedative effect at 20 mg/kg, ip by light/dark box test; type: organism-based; parameters: dose 20 mg/kg, route intraperitoneal; settings: in vivo; method in brief: as §3
[8] = target: GABA-A receptor; alpha-1/beta-2/gamma-2 (Rattus norvegicus, UniProt P18508+P62813+P63138); test: Displacement of [3H]flumazenil from rat GABA-A alpha-1-beta-2-gamma-2 receptor expressed in HEK293 cells; type: cell-based; method in brief: as §1
[9] = target: GABA A receptor alpha-5/beta-3/gamma-2 (Rattus norvegicus, UniProt P18508+P19969+P63079); test: Displacement of [3H]flumazenil from rat GABA-A alpha-5-beta-3-gamma-2 receptor expressed in HEK293 cells; type: cell-based; method in brief: as §1
[10] = target: GABA A receptor alpha-5/beta-3/gamma-2 (Rattus norvegicus) (UniProt P18508+P19969+P63079); test: Displacement of [3H]flumazenil from rat GABA-A alpha-5-beta-3-gamma-2 receptor expressed in HEK293 cells at 10 uM; type: cell-based
Method in brief: (§4)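 HEK293 membranes expressing rat α2β2γ2 or α5β3γ2 incubated with [3H]flumazenil 1-2 nM for 1 h at 4 °C, in 10 mM potassium phosphate pH 7.4 with 100 mM KCl. Compound tested at 10 µM.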

Mus musculus [11] = test: Anxiolytic effect in CD1 mouse assessed as increase in number of transfers from lit to the dark area at 1.25 mg/kg, ip by light/dark box test; type: functional, organism-based; parameters: dose 1.25 mg/kg
Method in brief: (§5)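 Male CD-1 albino mice (35-40 g), acclimatized 4 weeks to reversed 12 h light cycle, dosed ip in 1% carboxymethylcellulose vehicle; 1 h later placed in centre of lit chamber of light/dark box for 5 min, videotaped. Scored time in white compartment, lit/dark transfers, and rearings plus line crossings (activity) expressed per TW; n = 4-6, mean ± SEM versus vehicle.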

Mus musculus [12] = test: Toxicity in CD1 mouse assessed as sedative effect at 1.25 mg/kg, ip by light/dark box test; type: organism-based; parameters: dose 1.25 mg/kg, route intraperitoneal; settings: in vivo; method in brief: as §5
Mus musculus [13] = test: Anxiolytic effect in CD1 mouse assessed as increase in time spent in white compartment at 1.25 mg/kg, ip by light/dark box test; type: functional, organism-based; parameters: dose 1.25 mg/kg; method in brief: as §5
[14] = target: Gamma-aminobutyric acid receptor subunit alpha-2 (Rattus norvegicus) (UniProt P23576); test: Displacement of [3H]flumazenil from rat GABA-A alpha-2-beta-2-gamma-2 receptor expressed in HEK293 cells at 10 uM; type: cell-based; method in brief: as §4

Chain of Gamma-aminobutyric acid receptor subunit alpha-2 (Rattus norvegicus) (P23576 whole entry): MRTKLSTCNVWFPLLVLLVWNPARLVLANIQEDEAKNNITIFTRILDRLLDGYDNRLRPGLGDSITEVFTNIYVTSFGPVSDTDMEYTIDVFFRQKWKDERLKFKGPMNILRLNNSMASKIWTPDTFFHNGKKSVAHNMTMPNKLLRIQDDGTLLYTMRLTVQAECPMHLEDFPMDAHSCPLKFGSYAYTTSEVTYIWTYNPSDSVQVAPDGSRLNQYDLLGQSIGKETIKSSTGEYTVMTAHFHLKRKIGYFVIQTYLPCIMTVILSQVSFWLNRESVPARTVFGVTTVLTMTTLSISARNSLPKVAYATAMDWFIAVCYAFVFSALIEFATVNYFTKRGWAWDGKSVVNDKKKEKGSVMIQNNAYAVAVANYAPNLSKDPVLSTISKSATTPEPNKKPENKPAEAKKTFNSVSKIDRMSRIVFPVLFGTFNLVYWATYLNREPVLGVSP
Chain of Gamma-aminobutyric acid receptor subunit alpha-2 (P23576 whole entry, one chain of several): as the sequence (P23576 whole entry) above
Chain of GABA A receptor alpha-5/beta-3/gamma-2 (P18508 whole entry): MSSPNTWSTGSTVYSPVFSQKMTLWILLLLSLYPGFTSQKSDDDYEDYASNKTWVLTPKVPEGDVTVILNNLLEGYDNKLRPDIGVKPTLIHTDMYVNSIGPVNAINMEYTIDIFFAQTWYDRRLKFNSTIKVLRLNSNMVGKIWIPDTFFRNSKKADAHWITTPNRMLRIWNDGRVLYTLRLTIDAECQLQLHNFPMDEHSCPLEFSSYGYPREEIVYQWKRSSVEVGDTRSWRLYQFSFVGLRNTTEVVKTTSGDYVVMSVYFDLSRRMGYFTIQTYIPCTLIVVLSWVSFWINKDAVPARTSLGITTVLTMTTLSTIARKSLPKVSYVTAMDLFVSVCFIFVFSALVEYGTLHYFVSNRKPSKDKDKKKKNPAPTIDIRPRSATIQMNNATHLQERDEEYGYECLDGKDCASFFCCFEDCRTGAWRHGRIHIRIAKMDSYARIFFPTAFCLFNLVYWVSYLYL
Chain of GABA A receptor alpha-5/beta-3/gamma-2 (P19969 whole entry): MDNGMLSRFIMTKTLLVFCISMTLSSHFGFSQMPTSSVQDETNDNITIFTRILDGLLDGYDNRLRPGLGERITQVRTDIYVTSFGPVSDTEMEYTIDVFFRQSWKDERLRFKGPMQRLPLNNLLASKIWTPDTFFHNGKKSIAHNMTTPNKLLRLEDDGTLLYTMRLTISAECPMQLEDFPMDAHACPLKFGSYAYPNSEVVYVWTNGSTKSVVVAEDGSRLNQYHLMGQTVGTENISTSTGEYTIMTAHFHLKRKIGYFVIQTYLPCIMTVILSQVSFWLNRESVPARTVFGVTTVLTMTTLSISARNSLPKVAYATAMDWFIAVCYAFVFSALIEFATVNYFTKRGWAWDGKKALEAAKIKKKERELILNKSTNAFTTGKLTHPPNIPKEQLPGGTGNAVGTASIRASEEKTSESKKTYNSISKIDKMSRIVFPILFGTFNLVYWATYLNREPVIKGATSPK
Chain of GABA A receptor alpha-5/beta-3/gamma-2 (P63079 whole entry): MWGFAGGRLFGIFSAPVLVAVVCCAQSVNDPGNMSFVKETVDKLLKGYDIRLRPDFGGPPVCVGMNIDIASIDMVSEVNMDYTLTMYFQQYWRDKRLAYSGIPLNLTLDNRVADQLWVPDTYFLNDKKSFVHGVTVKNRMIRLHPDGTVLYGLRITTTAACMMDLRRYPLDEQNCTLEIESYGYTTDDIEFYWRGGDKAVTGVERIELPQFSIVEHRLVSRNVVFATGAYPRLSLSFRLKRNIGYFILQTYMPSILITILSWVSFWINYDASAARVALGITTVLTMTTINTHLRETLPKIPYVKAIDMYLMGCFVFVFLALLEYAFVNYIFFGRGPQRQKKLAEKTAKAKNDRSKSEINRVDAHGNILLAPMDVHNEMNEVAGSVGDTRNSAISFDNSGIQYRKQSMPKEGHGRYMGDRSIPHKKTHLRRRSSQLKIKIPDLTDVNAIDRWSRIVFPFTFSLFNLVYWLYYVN
Chain of GABA-A receptor; alpha-1/beta-2/gamma-2 (P18508 whole entry): as the sequence (P18508 whole entry) above
Chain of GABA-A receptor; alpha-1/beta-2/gamma-2 (P62813 whole entry): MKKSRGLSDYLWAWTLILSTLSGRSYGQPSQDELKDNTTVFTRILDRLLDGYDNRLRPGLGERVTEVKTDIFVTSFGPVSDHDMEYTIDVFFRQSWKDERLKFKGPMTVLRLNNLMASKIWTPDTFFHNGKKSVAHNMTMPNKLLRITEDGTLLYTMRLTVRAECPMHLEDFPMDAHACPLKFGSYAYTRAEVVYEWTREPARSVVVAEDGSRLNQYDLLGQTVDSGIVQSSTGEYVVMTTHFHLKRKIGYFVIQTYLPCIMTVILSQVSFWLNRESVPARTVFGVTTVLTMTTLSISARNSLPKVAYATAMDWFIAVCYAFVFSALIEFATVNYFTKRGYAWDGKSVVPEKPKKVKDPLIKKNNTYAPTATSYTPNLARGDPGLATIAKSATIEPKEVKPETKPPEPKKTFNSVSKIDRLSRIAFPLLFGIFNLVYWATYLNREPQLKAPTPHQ
Chain of GABA-A receptor; alpha-1/beta-2/gamma-2 (P63138 whole entry): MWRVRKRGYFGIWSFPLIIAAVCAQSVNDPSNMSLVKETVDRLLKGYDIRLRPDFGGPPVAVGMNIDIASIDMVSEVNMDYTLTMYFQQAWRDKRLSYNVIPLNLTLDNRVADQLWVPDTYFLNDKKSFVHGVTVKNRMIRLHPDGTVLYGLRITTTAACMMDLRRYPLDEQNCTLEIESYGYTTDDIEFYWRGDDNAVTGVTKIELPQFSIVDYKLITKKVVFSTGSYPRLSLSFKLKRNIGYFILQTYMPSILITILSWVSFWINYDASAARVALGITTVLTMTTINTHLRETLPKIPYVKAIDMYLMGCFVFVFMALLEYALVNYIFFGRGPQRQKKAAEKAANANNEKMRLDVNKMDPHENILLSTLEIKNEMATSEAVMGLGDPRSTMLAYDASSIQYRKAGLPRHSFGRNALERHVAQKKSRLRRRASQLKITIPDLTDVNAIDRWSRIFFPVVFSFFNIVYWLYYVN

Row | Structure (SMILES) | Ki [1] | Ki [2] | Ki [8] | further results
1 | O=C(NCc1ccccc1)C(=O)c1c[nH]c2ccc([N+](=O)[O-])cc12 | 117 nM | – | – | –
2 | Cc1ccc2c(c1)CCC2NC(=O)C(=O)c1c[nH]c2ccccc12 (racemic) | – | – | – | inhibition (Bos taurus): 15%
3 | C[C@@H](NC(=O)C(=O)c1c[nH]c2ccccc12)c1ccccc1 | 1310 nM | 1550 nM | – | –
4 | O=C(N[C@@H]1CCc2ccccc21)C(=O)c1c[nH]c2ccc([N+](=O)[O-])cc12 | 28 nM | 85 nM | – | Activity [3]: 1%; Activity (Mus musculus [4]): inactive; Activity [5]: 48%; Activity (Mus musculus [6]): inactive
5 | O=C(NCc1ccc(F)cc1)C(=O)c1c[nH]c2ccccc12 | 52 nM | 118 nM | 245 nM | Activity (Mus musculus [7]): Non-toxic; Activity [3]: 11%; Activity (Mus musculus [4]): Active; Activity [5]: 85%; Activity (Mus musculus [6]): Active; Ki [9]: 163 nM
6 | COc1ccc2c(c1)CCC2NC(=O)C(=O)c1c[nH]c2ccccc12 (racemic) | 636 nM | 690 nM | 246 nM | inhibition [10]: 28%
7 | Cc1ccc2c(c1)CCC2NC(=O)C(=O)c1c[nH]c2ccc([N+](=O)[O-])cc12 (racemic) | – | – | – | inhibition (Bos taurus): 2%
8 | O=C(NCc1ccc([N+](=O)[O-])cc1)C(=O)c1c[nH]c2ccccc12 | 21 nM | 210 nM | – | –
9 | COc1ccc2c(c1)CCC2NC(=O)C(=O)c1c[nH]c2ccc([N+](=O)[O-])cc12 (racemic) | 13 nM | 231 nM | 28 nM | Ki [9]: 252 nM
10 | CN1C(=O)CN=C(c2ccccc2)c2cc(Cl)ccc21 [DIAZEPAM] | 10 nM | – | – | Activity [5]: 81%; Activity (Mus musculus [11]): Active; Activity (Mus musculus [12]): Non-toxic; Activity (Mus musculus [13]): Active
11 | O=C(NCc1ccccc1)C(=O)c1c[nH]c2ccccc12 | 120 nM | – | – | –
12 | O=C(NCc1ccc(F)cc1)C(=O)c1c[nH]c2ccc([N+](=O)[O-])cc12 | – | – | – | inhibition (Bos taurus): 24%
13 | COc1ccc(CNC(=O)C(=O)c2c[nH]c3ccccc23)cc1 | 163 nM | 1950 nM | 195 nM | inhibition [10]: 30%
14 | C[C@@H](NC(=O)C(=O)c1c[nH]c2ccc([N+](=O)[O-])cc12)c1ccccc1 | 17 nM | 121 nM | – | Activity (Mus musculus [7]): Non-toxic; Activity [3]: 35%; Activity (Mus musculus [4]): Active; Activity [5]: 79%; Activity (Mus musculus [6]): Active
15 | O=C(NC1CCc2cc([N+](=O)[O-])ccc21)C(=O)c1c[nH]c2ccc([N+](=O)[O-])cc12 (racemic) | 178 nM | 513 nM | 200 nM | Ki [9]: 749 nM
16 | O=C(NC1CCc2cc(F)ccc21)C(=O)c1c[nH]c2ccccc12 (racemic) | 2160 nM | – | 2050 nM | inhibition [10]: 44%; inhibition [14]: 29%
17 | COc1ccc(CNC(=O)C(=O)c2c[nH]c3ccc([N+](=O)[O-])cc23)cc1 | 53 nM | 1650 nM | – | –
18 | O=C(NC1CCc2cc(F)ccc21)C(=O)c1c[nH]c2ccc([N+](=O)[O-])cc12 (racemic) | 300 nM | 810 nM | 195 nM | Ki [9]: 1420 nM
19 | O=C(N[C@@H]1CCc2ccccc21)C(=O)c1c[nH]c2ccccc12 | 675 nM | 3100 nM | – | –
20 | Cc1ccc(-c2nc3ccc(C)cn3c2CC(=O)N(C)C)cc1 [ZOLPIDEM] | 51 nM | – | – | –
21 | O=C(NC1CCc2cc([N+](=O)[O-])ccc21)C(=O)c1c[nH]c2ccccc12 (racemic) | – | – | – | inhibition (Bos taurus): 47%
22 | O=C(NCc1ccc([N+](=O)[O-])cc1)C(=O)c1c[nH]c2ccc([N+](=O)[O-])cc12 | 620 nM | 2980 nM | 293 nM | Ki [9]: 2220 nM
